Measurements reported in paper PMC4550695 (mBio, 2015).

Assays:
P. aeruginosa AmiC [1] = target: T1, P. aeruginosa AmiC (Pseudomonas aeruginosa, UniProt P27017); conditions: ref [36]; cited from earlier work
[2] = endogenous, usual order; ref [52]; cited from earlier work
P. aeruginosa MPAO1 = test: Biofilm formation under static conditions, P. aeruginosa MPAO1; format: cell-based, Pseudomonas aeruginosa; conditions: isatin 10^−5 M alone, 24 h
How it was run: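 Uses a GFP-plasmid (pSMC2.1) strain; overnight preculture at 37°C diluted into LB with 400 µg/ml kanamycin. Test compound added at 2 h of subculture from DMSO/water (5/95) stock, final DMSO under 0.2%, DMSO-matched controls. After 3 h more, cells pelleted, resuspended in 0.9% NaCl at OD600 0.1, 2 h static attachment on glass slides, then LB 24 h static at 37°C. PBS-rinsed, heat fixed, CLSM/COMSTAT.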

P. aeruginosa AmiC [3] = target: T1, P. aeruginosa AmiC; test: Microscale thermophoresis binding to recombinant AmiC; conditions: for affinity for / interaction with AmiC, in words: MST, pH 7.5, 25°C
How it was run: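 His-tagged codon-optimised AmiC expressed in E. coli Rosetta2(DE3), purified by IMAC and gel filtration, RED-NHS labelled or unlabelled depending on ligand. AmiC at 50 nM final, mixed with 1:1 serial ligand dilutions in 50 mM Tris-HCl pH 7.5, 150 mM NaCl, 10 mM MgCl2, 0.05% Tween 20. After 5 min incubation, read at 25°C (laser 5/30/5 s); three independent pipettings; KD fitted by mass-action equation.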

P. aeruginosa cAMP = conditions: ref [17]; cited from earlier work
NPR-C receptor = conditions: mammalian cells; ref [25]; cited from earlier work
PA14 ΔamiC strain = test: Biofilm formation under dynamic conditions, PA14 ΔamiC strain; format: cell-based, Pseudomonas aeruginosa; conditions: BNP 10^−7 M, 24 h, P < 0.05, eight samples from three experiments
[4] = tested on: ami operon of P. aeruginosa; test: qRT-PCR of ami operon mRNA; format: cell-based, Pseudomonas aeruginosa; conditions: BNP 10^−6 M; data not shown
NPR-A receptor = conditions: mammalian cells; ref [25]; cited from earlier work
Caenorhabditis elegans = conditions: ref [16]; cited from earlier work
P. aeruginosa PA14 = test: Biofilm formation under dynamic conditions, P. aeruginosa PA14 wild type; format: cell-based, Pseudomonas aeruginosa; conditions: 24 h
[5] = tested on: membrane of P. aeruginosa; conditions: inducing increased virulence; ref [14]; cited from earlier work

T1 sequence (P27017 whole entry): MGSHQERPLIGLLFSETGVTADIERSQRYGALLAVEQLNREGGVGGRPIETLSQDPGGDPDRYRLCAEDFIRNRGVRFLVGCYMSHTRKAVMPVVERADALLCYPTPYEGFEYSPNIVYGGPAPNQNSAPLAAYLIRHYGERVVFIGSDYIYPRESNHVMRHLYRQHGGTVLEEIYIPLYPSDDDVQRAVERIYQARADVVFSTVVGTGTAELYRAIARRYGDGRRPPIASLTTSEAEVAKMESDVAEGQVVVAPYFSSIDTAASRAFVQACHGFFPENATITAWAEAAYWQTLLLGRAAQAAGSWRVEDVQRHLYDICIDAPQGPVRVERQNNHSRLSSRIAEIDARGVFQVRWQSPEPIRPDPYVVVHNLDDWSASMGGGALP

In the case of `CC(N)=O` [acetamide], the “effect of acetamide on ami operon transcription via AmiC” value (P. aeruginosa AmiC [1]) is given as “triggering the transcription of the whole ami operon”.

In the case of `O=C1Nc2ccccc2C1=O` [isatin, indole-2,3-dione], the “normal blood isatin concentration” value [2] is given as 0.3 to 1.3 µM, the “effect of isatin alone on organization of the biofilm” value (P. aeruginosa MPAO1) is given as “more irregular, with the presence of large water channels” and the “effect of isatin alone on biomass and thickness of the biofilm” value (P. aeruginosa MPAO1; two independent experiments) is given as “limited and nonsignificant increase”. It also gave a Kd (P. aeruginosa AmiC [3]) of 600 ± 200 µM.

For brain natriuretic peptide [BNP], the “intrabacterial cAMP” value (P. aeruginosa cAMP) is listed as “did not modify intrabacterial cAMP levels”, the “affinity for NPR-C” value (NPR-C receptor) is listed as “weak affinity” and the “change of biofilm formation in ΔamiC mutant” value (PA14 ΔamiC strain) is listed as −70.8% ± 12.1%. For the same molecule, the “whole ami operon transcriptional activity” value [4] was “no significant effect”, the “affinity for / interaction with AmiC, in words” value (P. aeruginosa AmiC [3]) was “no affinity for AmiC” and the “affinity for NPR-A” value (NPR-A receptor) was “strongly binds”. For the same molecule, the “effect on P. aeruginosa virulence for Caenorhabditis elegans” value (Caenorhabditis elegans) was “without effect”, the “change of biofilm average thickness” value (P. aeruginosa PA14; 10^−6 M, PA14, dynamic (flow cell), LB, 37°C, vs control, P < 0.001) was −76.0 ± 4.8% and the “change of biofilm volume” value (P. aeruginosa PA14; 10^−6 M, PA14, dynamic (flow cell), LB, 37°C, vs control, P < 0.001, CNP: ten samples from six experiments, BNP: six samples from two experiments) was −80.3% ± 4.4%. The “number and mean size of mushroom-like structures in the biofilm” value (P. aeruginosa PA14; 10^−6 M, PA14, dynamic, confocal microscopy) was “reduction of the number and mean size of mushroom-like structures” and the “change of biofilm formation” value (P. aeruginosa PA14; BNP 10^−7 M, PA14 wild type, dynamic, P < 0.001, nine samples from three experiments) was −75.1% ± 9.9%.

In the case of dynorphin, the “crossing of the membrane of P. aeruginosa” value [5] is listed as “able to freely cross the membrane”.

B1: osteocrin: specific NPR-C agonist, synthesized by J. Leprince (peptide, UniProt P61366 28-133, looked up)
Osteocrin: VDVTTTEAFDSGVIDVQSTPTVREEKSATDLTAKLLLLDELVSLENDVIETKKKRSFSGFGSPLDRLSAGSVDHKGKQRKVVDHPKRRFGIPMDRIGRNRLSNSRG
modifications: Osteocrin
In the case of B1, the “affinity for / interaction with AmiC, in words” value (P. aeruginosa AmiC [3]) is reported as “very strong interaction”.
